The structures appear in SMILES notation. Activity calls are given as the source filed them. No cut-off for these calls is given here.

Test [1] deals with Cannabinoid receptor 1 (Homo sapiens, UniProt P21554). Put plainly: Displacement of [3H]-CP55940 from human CB1 receptor transfected in HEK293EBNA cell membranes after 90 mins by liquid scintillation counting analysis. More on the design: species or system HEK293-EBNA. For orientation: Displacement assays read how much labelled ligand stays bound in the presence of the test substance.
Cannabinoid receptor 1, sequence (P21554 whole entry): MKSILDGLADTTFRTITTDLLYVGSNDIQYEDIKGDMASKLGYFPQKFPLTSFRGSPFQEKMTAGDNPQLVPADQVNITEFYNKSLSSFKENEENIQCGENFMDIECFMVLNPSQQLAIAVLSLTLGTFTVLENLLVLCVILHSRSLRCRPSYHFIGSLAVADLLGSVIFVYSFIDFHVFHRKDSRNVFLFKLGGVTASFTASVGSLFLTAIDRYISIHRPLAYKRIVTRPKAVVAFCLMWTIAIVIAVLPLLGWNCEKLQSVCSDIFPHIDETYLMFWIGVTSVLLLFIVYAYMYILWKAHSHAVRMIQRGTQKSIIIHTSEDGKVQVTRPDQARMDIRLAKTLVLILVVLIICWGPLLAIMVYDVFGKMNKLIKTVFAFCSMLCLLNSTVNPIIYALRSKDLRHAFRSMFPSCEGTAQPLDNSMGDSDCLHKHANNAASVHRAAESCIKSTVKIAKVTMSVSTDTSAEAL

Test [2] concerns the target T1, Cannabinoid receptor 2 (Homo sapiens, UniProt P34972). Put plainly: Displacement of [3H]-CP55940 from human CB2 receptor transfected in HEK293EBNA cell membranes after 90 mins by liquid scintillation counting analysis. On the set-up: species or system HEK293-EBNA. In a few lines:
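Human CB2-transfected HEK293EBNA membranes (about 0.18 mg/mL protein) in Tris-HCl with EDTA, MgCl₂ and fatty-acid-free BSA, pH 7.4. Compounds were pre-screened at a single concentration, with full curves only if displacement exceeded 50%. Ki from iterative curve fitting, three independent experiments in triplicate.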

Test [3] addresses Cannabinoid receptor 2 (Mus musculus) (UniProt P47936). Put plainly: Antagonist/inverse agonist activity at CB2 receptor in mouse BV-2 cells assessed as LPS-induced PGE2 relaese at 10 fold Ki after 16 hrs by ELISA immunoassay in presence of CB2R antagonist SR144528. The test is classed as cell-based. In a few lines: (§1)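 Mouse BV-2 microglia plated at 5 × 10⁵ cells/well on poly-L-ornithine and grown overnight in DMEM with 10% FBS at 37 °C and 5% CO₂. The medium was switched to 1% FBS 1 h before treatment. Cells were then given LPS (E. coli 055:B5) for 16 h, alone or with test compound, and PGE2 release was measured. Data were analysed by one-way ANOVA.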
In general terms: In an ELISA, binding on a coated surface is turned into a signal by an enzyme label.

The target is the same in test [4]. Put plainly: Antagonist/inverse agonist activity at CB2 receptor in mouse BV-2 cells assessed as LPS-induced PGE2 relaese at 10 fold Ki after 16 hrs by ELISA immunoassay. The class given is cell-based. The procedure, abridged:
as §1

In test [5] the target is T1, Cannabinoid receptor 2. Put plainly: Antagonist/inverse agonist activity at human CB2 receptor transfected in Chem4 cell membranes after 30 mins by [35S]-GTPgammaS binding assay. The test is classed as functional. In a few lines: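 Purchased CB2R-containing membranes in 20 mM HEPES with 100 mM NaCl and 10 mM MgCl₂, pH 7.4. Compound was added from 10⁻¹¹ to 10⁻⁵ M together with 30 nM CP55,940 and incubated 30 min at 30 °C. Non-specific signal was defined with unlabelled GTPγS. The reaction was stopped by GF/C filtration with phosphate-buffer washes, then scintillation counting.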
On the technique in general: GTPγS resists hydrolysis and so accumulates on activated G proteins.

Test [6] deals with Cannabinoid receptor 2 (Mus musculus) (UniProt P47936). Put plainly: Antagonist/inverse agonist activity at CB2 receptor in mouse BV-2 cells assessed as inhibition of WIN55,212-2-mediated attenuation of LPS-induced PGE2 release at 10 fold Ki after 16 hrs by ELISA immunoassay. The test is classed as cell-based. The procedure, abridged:
as §1

For test [7] the target is unchanged. The note with it: BV-2, 10 uM.

T1 sequence (P34972 whole entry): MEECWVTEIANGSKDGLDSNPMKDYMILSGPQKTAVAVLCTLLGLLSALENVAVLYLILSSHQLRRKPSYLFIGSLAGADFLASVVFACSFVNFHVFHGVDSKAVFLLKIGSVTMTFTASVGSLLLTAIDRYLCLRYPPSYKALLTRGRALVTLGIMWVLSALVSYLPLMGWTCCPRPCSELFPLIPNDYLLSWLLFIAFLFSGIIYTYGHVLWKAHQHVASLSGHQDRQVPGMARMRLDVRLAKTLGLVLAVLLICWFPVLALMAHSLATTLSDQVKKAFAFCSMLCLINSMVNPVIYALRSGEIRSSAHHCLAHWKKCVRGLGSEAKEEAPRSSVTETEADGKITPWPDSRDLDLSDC
Cannabinoid receptor 2 (Mus musculus), sequence (P47936 whole entry): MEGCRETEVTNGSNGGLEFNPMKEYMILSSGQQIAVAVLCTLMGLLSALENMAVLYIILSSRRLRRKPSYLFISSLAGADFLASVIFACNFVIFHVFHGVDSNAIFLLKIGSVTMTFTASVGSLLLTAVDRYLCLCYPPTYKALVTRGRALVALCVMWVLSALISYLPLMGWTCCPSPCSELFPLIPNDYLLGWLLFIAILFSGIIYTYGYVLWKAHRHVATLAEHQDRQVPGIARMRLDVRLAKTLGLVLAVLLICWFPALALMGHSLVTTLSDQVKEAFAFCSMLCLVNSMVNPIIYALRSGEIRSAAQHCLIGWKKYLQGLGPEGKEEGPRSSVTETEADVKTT

Take `Cc1ccc(Cn2cc(C(=O)NN3CCCC3)cc2-c2ccc(Cl)c(C)c2)cc1`: the Ki in test [1] and in test [2] was over 5 µM in each case.
Regarding `Cc1ccc(Cn2cc(C(=O)N[C@@H]3C[C@@H]4C[C@H]([C@H]3C)C4(C)C)cc2-c2ccc(Cl)c(C)c2)cc1`, in test [2], the Ki – broadly, the equilibrium dissociation constant of an inhibitor or competing ligand from its target – was over 5 µM.
Regarding `Cc1ccc(Cn2cc(C(=O)NN3CCCCC3)cc2-c2ccc(Cl)c(C)c2)cc1`, the Ki in test [1] and in test [2] was over 5 µM each time.
`Cc1ccc(Cn2cc(C(=O)N[C@@H](C)C3CCCCC3)cc2-c2ccc(Cl)c(C)c2)cc1` gave a Ki in test [2] of 0.492 µM. In other words, the sub-micromolar range.
As to `Cc1ccc(Cn2cc(C(=O)NCC34CC5CC(CC(C5)C3)C4)cc2-c2ccc(Cl)c(C)c2)cc1`, the Ki in test [1] and in test [2] was over 5 µM throughout.
Molecule `Cc1ccc(Cn2cc(CN[C@@H]3C(C)(C)C4CC[C@@]3(C)C4)cc2-c2ccc(Cl)c(C)c2)cc1` came in with a Ki in test [2] of 0.343 µM.
On to `Cc1ccc(Cn2cc(C(=O)N3CCN(c4ccccc4Cl)CC3)cc2-c2ccc(Cl)c(C)c2)cc1`, for which the Ki in test [1] was over 5 µM; in test [2] it was 1.71 µM.
On to `Cc1ccc(Cn2cc(C(=O)NC[C@@H]3CCC4C[C@@H]3C4(C)C)cc2-c2ccc(Cl)c(C)c2)cc1`, for which the Ki in test [1] is over 5 µM; in test [2], 0.0722 µM. Moreover, the inhibition entry in test [3], in test [4] and in test [6] was “Active” throughout. Moreover, in test [5], the IC50 (in general, the concentration needed to halve the response being measured) was 1.82 µM.
On to `Cc1ccc(Cn2cc(C(=O)NC3CCCCC3)cc2-c2ccc(Cl)c(C)c2)cc1`, for which the Ki in test [1] was over 5 µM; in test [2] it was 0.244 µM.
The like results for `Cc1ccc(Cn2cc(C(=O)N3CCCCC3)cc2-c2ccc(Cl)c(C)c2)cc1` were, in that order, 3.07 µM and 0.106 µM.
The like results for `Cc1ccc(Cn2cc(CN3CCN(c4ccc(Cl)cc4)CC3)cc2-c2ccc(Cl)c(C)c2)cc1` were, in that order, over 5 µM and over 5 µM.
On to `Cc1ccc(Cn2cc(CN3CCN(c4ccc(Cl)c(Cl)c4)CC3)cc2-c2ccc(Cl)c(C)c2)cc1`, for which the Ki in test [1] and in test [2] was over 5 µM in each case.
As for `Cc1ccc(Cn2cc(C(=O)Nc3cccc4ccccc34)cc2-c2ccc(Cl)c(C)c2)cc1`, the Ki in test [1] and in test [2] was over 5 µM throughout.
For `Cc1ccc(Cn2cc(C(=O)NC34CC5CC(CC(C5)C3)C4)cc2-c2ccc(Cl)c(C)c2)cc1`, the inhibition constant Ki in test [1] and in test [2] was over 5 µM throughout.
For `Cc1ccc(Cn2cc(C(=O)N[C@@H]3C(C)(C)C4CC[C@@]3(C)C4)cc2-c2ccc(Cl)c(C)c2)cc1`, the Ki stood at 1.47 µM in test [1] and 0.0057 µM in test [2]. Besides, the inhibition entry in test [3], in test [4] and in test [6] was “Active” in each case. In test [5], this molecule returned a 50% inhibitory concentration (IC50) of 0.171 µM.
In the case of `Cc1ccc(Cn2cc(C(=O)N[C@@H]3CC4CC[C@@]3(C)C4(C)C)cc2-c2ccc(Cl)c(C)c2)cc1`, the Ki in test [1] amounted to 0.368 µM; in test [2], 0.164 µM.
As for `Cc1ccc(Cn2cc(C(=O)N[C@H]3C[C@@H](C)CC[C@@H]3C(C)C)cc2-c2ccc(Cl)c(C)c2)cc1`, the Ki in test [1] is over 5 µM; in test [2], 1.1 µM.
In test [2], `Cc1ccc(Cn2nc(C(=O)N[C@@H]3CC4CC[C@@]3(C)C4(C)C)cc2-c2ccc(Cl)c(C)c2)cc1` registered a Ki of 0.0072 µM.
Take `Cc1ccc(Cn2cc(C(=O)N[C@H](C)C3CCCCC3)cc2-c2ccc(Cl)c(C)c2)cc1`: the Ki in test [1] and in test [2] was over 5 µM in each case.
On to `Cc1ccc(Cn2nc(C(=O)N[C@@H]3C(C)(C)[C@@H]4CC[C@@]3(C)C4)cc2-c2ccc(Cl)c(C)c2)cc1`, for which, in test [7], the inhibition entry was “Active”.
On to `Cc1ccc(Cn2cc(C(=O)NN3CCCCCC3)cc2-c2ccc(Cl)c(C)c2)cc1`, for which the Ki was over 5 µM in test [1] and 0.575 µM in test [2].

The record behind these values is ChEMBL document CHEMBL3611977, “Synthesis, pharmacological evaluation and docking studies of pyrrole structure-based CB2 receptor antagonists” (Eur J Med Chem, 2015).
